{"source": "ChEMBL document CHEMBL1159125", "about": "“Novel 3-aminopyrazole inhibitors of MK-2 discovered by scaffold hopping strategy” (Bioorg Med Chem Lett, 2010)", "key": {"[1]": {"tested_on": "Mus musculus", "experiment": "Antiinflammatory activity in po dosed OF1 mouse assessed as inhibition of LPS-induced TNFalpha release administered 4 hr prior to LPS challenge measured by ELISA", "assay_type": "functional", "parameters": "scale not given: the % may be the effect or the level left"}, "[2]": {"target": "Cyclin-dependent kinase 2 (Homo sapiens, UniProt P24941)", "experiment": "Inhibition of CDK2"}, "[3]": {"experiment": "Drug level in po dosed OF1 mouse blood after 6 hr", "assay_type": "ADME, organism-based, OF", "settings": "read-out: Drug uptake"}, "[4]": {"experiment": "Drug level in OF1 mouse blood at 100 mg/kg, po after 1 hr", "assay_type": "ADME, organism-based, OF", "parameters": "dose 100 mg/kg, route oral", "settings": "read-out: Drug uptake", "summary_of_the_method": "(§1)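 Female OF1 mice, 8 weeks old, dosed orally, then LPS (20 mg/kg) injected 1 h later. Blood taken 1 h after LPS, and compound blood levels quantified by LC–MS/MS.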"}, "[5]": {"experiment": "Drug level in po dosed OF1 mouse blood after 4 hr", "assay_type": "ADME, organism-based, OF", "settings": "read-out: Drug uptake"}, "[6]": {"tested_on": "Mus musculus", "experiment": "Antiinflammatory activity in OF1 mouse assessed as inhibition of LPS-induced TNFalpha release at 100 mg/kg, po administered 1 hr prior to LPS challenge", "assay_type": "functional", "summary_of_the_method": "(§2)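 Female OF1 mice, 8 weeks old, given compound orally; LPS (20 mg/kg) injected 1 h later. Blood withdrawn 1 h after LPS. Plasma mouse TNFα measured by ELISA; inhibition reported as percent.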"}, "[7]": {"tested_on": "Mus musculus", "experiment": "Antiinflammatory activity in po dosed OF1 mouse assessed as inhibition of LPS-induced TNFalpha release administered 1 hr prior to LPS challenge measured by ELISA", "assay_type": "functional", "summary_of_the_method": "as §2"}, "[8]": {"experiment": "Aqueous solubility at pH 1 to 6.8", "assay_type": "physicochemical", "settings": "aqueous medium"}, "[9]": {"target": "Mitogen-activated protein kinase 14 (Homo sapiens, UniProt Q16539)", "sequence (Q16539 whole entry)": "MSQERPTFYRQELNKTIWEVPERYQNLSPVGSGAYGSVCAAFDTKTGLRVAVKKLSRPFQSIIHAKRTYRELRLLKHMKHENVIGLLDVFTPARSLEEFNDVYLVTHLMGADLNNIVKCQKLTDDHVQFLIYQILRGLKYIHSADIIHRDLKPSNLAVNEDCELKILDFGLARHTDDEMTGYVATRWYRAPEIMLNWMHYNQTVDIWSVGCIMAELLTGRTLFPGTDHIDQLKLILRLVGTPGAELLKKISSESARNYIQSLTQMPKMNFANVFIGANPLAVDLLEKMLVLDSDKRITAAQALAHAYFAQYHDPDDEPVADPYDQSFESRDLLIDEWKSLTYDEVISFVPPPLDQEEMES", "experiment": "Inhibition of p38alpha"}, "[10]": {"tested_on": "Mus musculus", "experiment": "Antiinflammatory activity in po dosed OF1 mouse assessed as inhibition of LPS-induced TNFalpha release administered 6 hr prior to LPS challenge measured by ELISA", "assay_type": "functional", "parameters": "scale not given: the % may be the effect or the level left"}, "[11]": {"experiment": "Drug level in OF1 mouse blood at 30 mg/kg, po after 1 hr", "assay_type": "ADME, organism-based, OF", "parameters": "dose 30 mg/kg, route oral", "settings": "read-out: Drug uptake", "summary_of_the_method": "as §1"}, "[12]": {"tested_on": "THP-1", "experiment": "Cytotoxicity against human THP1 cells", "assay_type": "cell-based"}, "[13]": {"tested_on": "Mus musculus", "experiment": "Antiinflammatory activity in OF1 mouse assessed as inhibition of LPS-induced TNFalpha release at 30 mg/kg, po administered 1 hr prior to LPS challenge measured by ELISA", "assay_type": "functional, organism-based", "parameters": "dose 30 mg/kg", "summary_of_the_method": "as §2"}, "[14]": {"target": "Mitogen-activated protein kinase 8 (Homo sapiens, UniProt P45983)", "sequence (P45983 whole entry)": "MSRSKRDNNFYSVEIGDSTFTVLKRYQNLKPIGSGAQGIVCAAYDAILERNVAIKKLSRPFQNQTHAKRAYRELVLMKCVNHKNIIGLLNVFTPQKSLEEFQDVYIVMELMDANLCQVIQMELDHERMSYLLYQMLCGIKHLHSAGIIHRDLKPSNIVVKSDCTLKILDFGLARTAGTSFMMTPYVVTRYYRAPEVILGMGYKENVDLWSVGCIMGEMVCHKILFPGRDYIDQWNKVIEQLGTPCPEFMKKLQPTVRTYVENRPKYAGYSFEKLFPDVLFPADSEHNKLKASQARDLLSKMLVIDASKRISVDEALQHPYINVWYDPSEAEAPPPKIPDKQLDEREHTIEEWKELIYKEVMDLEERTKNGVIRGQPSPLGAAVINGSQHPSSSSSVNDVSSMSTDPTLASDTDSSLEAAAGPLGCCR", "experiment": "Inhibition of JNK1"}, "[15]": {"target": "Mitogen-activated protein kinase 9 (Homo sapiens, UniProt P45984)", "sequence (P45984 whole entry)": "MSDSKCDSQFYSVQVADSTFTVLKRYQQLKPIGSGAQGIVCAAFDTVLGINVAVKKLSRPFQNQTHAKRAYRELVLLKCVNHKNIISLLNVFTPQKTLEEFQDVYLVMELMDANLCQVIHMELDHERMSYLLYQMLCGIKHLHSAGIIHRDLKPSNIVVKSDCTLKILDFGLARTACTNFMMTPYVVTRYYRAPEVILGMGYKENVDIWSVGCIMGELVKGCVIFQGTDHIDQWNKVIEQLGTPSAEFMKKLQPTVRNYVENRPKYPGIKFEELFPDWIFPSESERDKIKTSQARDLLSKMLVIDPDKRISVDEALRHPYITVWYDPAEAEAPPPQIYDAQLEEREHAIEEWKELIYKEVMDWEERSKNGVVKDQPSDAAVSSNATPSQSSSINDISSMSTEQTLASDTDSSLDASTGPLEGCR", "experiment": "Inhibition of JNK2"}, "[16]": {"experiment": "Drug level in po dosed OF1 mouse blood after 1 hr", "assay_type": "ADME, organism-based, OF", "settings": "read-out: Drug uptake", "summary_of_the_method": "as §1"}, "[17]": {"experiment": "Permeability from apical to basolateral side in human Caco-2 cells", "assay_type": "ADME, cell-based"}}, "note": "Activity calls are given as the source filed them. The calls are words filed in the database; no cut-off is given here."}
{"smiles": "Nc1nn(-c2cccc(-c3ccc4cc[nH]c4c3)c2)cc1-c1ccc2c(c1)CCNC2=O", "values": [{"measurement": "Activity", "setting": "[1]", "value": 23, "unit": "%"}, {"measurement": "IC50", "setting": "[2]", "value": "> 10", "unit": "µM"}, {"measurement": "concentration at 6 h", "setting": "[3]", "value": 25.8, "unit": "µM"}, {"measurement": "concentration at 1 h", "setting": "[4]", "value": 17.4, "unit": "µM"}, {"measurement": "concentration at 4 h", "setting": "[5]", "value": 6.8, "unit": "µM"}, {"measurement": "inhibition in vivo at 100 mg/kg", "setting": "[6]", "value": 68, "unit": "%"}, {"measurement": "inhibition (INH)", "setting": "[7]", "value": 66, "unit": "%"}, {"measurement": "solubility", "setting": "[8]", "value": "< 2", "unit": "µg/mL"}, {"measurement": "IC50", "setting": "[9]", "value": "> 10", "unit": "µM"}, {"measurement": "Activity", "setting": "[10]", "value": 67, "unit": "%"}, {"measurement": "concentration at 1 h", "setting": "[11]", "value": 1.7, "unit": "µM"}, {"measurement": "IC50", "setting": "[12]", "value": "> 20", "unit": "µM"}, {"measurement": "Activity", "setting": "[13]", "value": "inactive"}, {"measurement": "IC50", "setting": "[14]", "value": "> 10", "unit": "µM"}, {"measurement": "IC50", "setting": "[15]", "value": "> 10", "unit": "µM"}, {"measurement": "concentration at 1 h", "setting": "[16]", "value": 14.1, "unit": "µM"}]}
{"smiles": "COc1ccc(-n2cc(-c3ccc4c(c3)C(=O)NCC4)c(N)n2)cc1", "values": [{"measurement": "Papp A→B", "setting": "[17]", "value": 48.3, "unit": "×10⁻⁶ cm/s"}]}
